Source: PubChem BioAssay
DENV2 CPE – inhibitors of DENV2 cytopathic effect, primary screen, cell-based, plate reader, single concentration | CPE inhibition, % at 9.99 µM | AID 651640, 2012 | 350,000 tested, 1.7% active | DENV2-infected cells, cytopathic effect rescue; in the data active = CPE inhibition above about 20%, passing the limit was not always enough; inconclusive = no clear call, values can overlap the other calls; tested in BHK-21 cells;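 also: 0% = median of neutral control wells and 100% = median of positive control wells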
SIRT5 inh – SIRT5 desuccinylase inhibitors, primary screen, biochemical, fluorescence imaging, single point, set 5 | NAD-dependent protein deacylase sirtuin-5, mitochondrial (Homo sapiens), Q9NXA8 | Purified SirT5, succinyl-peptide AMC, trypsin-coupled fluorescence | inhibition, % at 15 µM | 330,000 tested, 1.1% active; in the data active = inhibition above about 15%; inconclusive = no clear call, values can overlap the other calls
Target sequence (Q9NXA8 whole entry, looked up): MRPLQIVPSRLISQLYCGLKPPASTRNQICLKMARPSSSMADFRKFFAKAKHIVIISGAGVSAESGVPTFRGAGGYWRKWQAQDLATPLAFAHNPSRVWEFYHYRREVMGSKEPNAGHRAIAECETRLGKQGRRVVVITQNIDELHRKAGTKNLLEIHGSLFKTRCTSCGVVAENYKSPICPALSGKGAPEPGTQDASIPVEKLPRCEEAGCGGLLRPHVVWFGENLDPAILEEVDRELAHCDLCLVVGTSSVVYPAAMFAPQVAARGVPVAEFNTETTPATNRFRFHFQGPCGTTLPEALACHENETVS
PGC1a acetyl inh – inhibitors of PGC1a acetylation signal, primary screen, cell-based, U2OS, AlphaScreen, inhibitor mode; 350,000 tested, 0.17% active; inhibition, % at 15.6 µM; AlphaScreen anti-acetyl-lysine; with virally co-expressed GCN5 acetyltransferase;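 active = every replicate shows inhibition of at least 40%; inconclusive = mean inhibition at least 40% but some replicate below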;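 also: 0% = neutral control wells and 100% = positive control wells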
S100A4 inh HTS – inhibitors of S100A4-myosin IIA peptide binding, primary screen, biochemical, fluorescence polarization, TAMRA-MyoIIA peptide; Protein S100-A4 (Homo sapiens), P26447; inhibition, % at 10.7 µM; 360,000 tested, 0.14% active; AID 652163, 2013;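 active = mean inhibition of at least 70% across replicates, with every replicate also reaching that level; inconclusive = mean inhibition reaches 70% but some replicates fall short; inactive = mean inhibition below 70%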
Target sequence (P26447 whole entry, looked up): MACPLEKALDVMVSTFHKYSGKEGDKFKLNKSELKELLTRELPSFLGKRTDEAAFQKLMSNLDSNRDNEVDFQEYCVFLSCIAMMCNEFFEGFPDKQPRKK
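Compound dosing: one dose per compound; test system: human S100A4 monomer with TAMRA-labelled myosin IIA peptide; probe or stimulus: TAMRA-labelled myosin IIA heavy-chain peptide probe, 5 nM; medium: HEPES buffer with Ca2+, pH 7.2; schedule: 5 min incubation before reading; benchmarks: neutral control DMSO, positive control TFP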
Statin myotox sup – suppressors of statin myotoxicity in C2C12 myotubes, primary screen, cell-based, single point, plate reader; rescue of ATP level, % at 7.49 µM; C2C12 myotubes + simvastatin, ATP luminescence, 48 h; scaled: DMSO 0, geranylgeraniol control 100; 330,000 tested, 0.78% active;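 active = mean ATP rescue above about 67%, or every replicate alone reaching that limit, limit read from the data, passing the limit was not always enough; inconclusive = no clear call, values can overlap the other calls; inactive = mean under the limit and some replicate under it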;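 also: myotubes were challenged with 10 µM simvastatin during compound exposure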
* marks the source's active call; other numbers are inactive results; ? = inconclusive; . = no result given. Only some compounds are listed: those with a hit (about 2.9% of all), similar ones and a draw of the others.

SMILES	DENV2 CPE	SIRT5 inh	PGC1a acetyl inh	S100A4 inh HTS	Statin myotox sup
Cc1ccc(C)c(S(=O)(=O)Nc2ccccc2C(=O)Nc2ccc(S(=O)(=O)Nc3ncccn3)cc2)c1	17.1	18.7*	6.4	-12.2	.
Cn1cnc(S(=O)(=O)N2C[C@H](O)COC[C@@H]3O[C@@H](CC(=O)NCc4cc(F)cc(F)c4)CC[C@H]32)c1	-7.8	-0.9	2.4	3.5	-11.3
CCOC(=O)C1C(c2cc(OC)c(OC)c(OC)c2)NC(=S)NC1(O)C(F)(F)F (centres undefined)	.	.	-4.6	.	100.6*
C[C@@H]1CN([C@@H](C)CO)C(=O)c2cc(NC(=O)CCC(F)(F)F)ccc2O[C@@H](C)CCCCO[C@@H]1CN(C)C(=O)c1ccncc1	11.4	.	-3.3	.	.
COC(=O)[C@@H]1[C@@H](CO)[C@@H]2Cn3c(ccc(-c4ccccc4)c3=O)[C@@H]2N1C(=O)CC1CC1	18.8	-7.3	.	75.5*	-50.6
C/C=C/c1ccc2c(c1)O[C@H](CN(C)C(=O)Nc1cc(F)ccc1F)[C@H](C)CN([C@@H](C)CO)S2(=O)=O	2.3	5.7	-17.5	0.4	-20.6
CN(C(=O)c1ccc(NC(=O)Cc2cccc(NC(=O)C3CCN(C(=O)CCc4ccccc4)CC3)c2)cc1)C1CC1	?	-1.5	.	-1.0	.
CCN1CCN(Cc2ccc(NC(=O)c3ccc(C)c(NC(=O)c4nccn4C)c3)cc2C(F)(F)F)CC1	-23.1	.	-2.5	0.0	-7.9
COc1ccc(S(=O)(=O)N(C)C[C@H]2OCCCC[C@H](C)Oc3ccc(NS(=O)(=O)c4ccc(F)cc4)cc3C(=O)N([C@@H](C)CO)C[C@H]2C)cc1	-2.9	23.4*	0.5	-4.6	18.1
Cc1ccc(S(=O)(=O)Nc2ccc3c(c2)CC(=O)N([C@@H](C)CO)C[C@H](C)[C@@H](CN(C)Cc2ccc(-c4ccccc4)cc2)O3)cc1	11.9	18.8*	-5.4	11.0	128.6*
C[C@@H]1CN([C@H](C)CO)C(=O)c2cccc(NC(=O)Nc3ccc4c(c3)OCO4)c2O[C@H]1CN(C)C(=O)Nc1ccc(C(F)(F)F)cc1	1.8	5.1	-0.7	5.9	.
Cc1cc(O)c(C(C)C)cc1NC(=S)Nc1cc(C(C)C)c(O)cc1C	74.0*	-5.5	.	-10.3	.
Cc1ccc(NC(=O)C2C(c3ccccc3)C2(Cl)Cl)c(C)c1 (centres undefined)	.	.	70.6*	.	-15.0
O=C(CSC1=Nc2ccccc2C2CC=NN12)NCc1ccco1 (centres undefined)	3.9	-2.8	-22.3	-4.0	97.7*
O=C1C[C@@H]2c3c(cccc3CN1Cc1ccccc1F)C[C@@H](O)[C@H]2O	3.2	-7.9	-0.4	-1.4	126.2*
C=C(C)Cn1c(CCCNC(=O)C(C)(C)C)nc2ccccc21	.	.	-28.9	.	153.6*
C[C@H]1CN([C@@H](C)CO)C(=O)Cc2cc(NC(=O)CCN3CCOCC3)ccc2O[C@@H]1CN(C)C(=O)Nc1ccc(F)cc1	5.3	1.5	8.0	3.1	16.1
C=CCOc1cc(C)nc(-c2ccccc2O)n1	.	.	1.7	.	-2.2
CCC(=O)Nc1ccc2c(c1)C(=O)N(C)C[C@H](OC)[C@@H](C)CN(C(=O)CC)[C@@H](C)CO2	62.6*	2.2	10.4	-2.2	-16.3
COc1ccc(S(=O)(=O)N[C@H]2C=C[C@@H](CC(=O)NCCc3ccncc3)O[C@H]2CO)cc1	2.7	28.6*	-6.0	-7.4	-2.0
Cc1ccccc1S(=O)(=O)N1CC[C@@H]2[C@@H](CO)N(C)c3ccc(-c4ccccc4)cc3[C@@H]21	-1.1	.	-6.1	-5.3	3.5
CCC(=O)N1C[C@H](C)[C@@H](OC)CN(C)C(=O)c2cc(NC(=O)Nc3cccc(F)c3)ccc2OC[C@@H]1C	-1.0	5.3	7.3	-2.0	-9.4
O=C(c1cccc(F)c1)N1CC[C@@H]2[C@H]1c1cc(-c3ccccc3)ccc1N[C@@H]2CO	45.6*	2.7	-12.2	7.6	.
CCCN1[C@H](C(=O)OC)[C@@H](CO)[C@@H]2Cn3c(ccc(C4=CCCC4)c3=O)[C@@H]21	84.0*	-1.1	-6.0	-1.6	-1.9
COc1cccc(S(=O)(=O)N2C[C@@H](O)COC[C@H]3O[C@@H](CC(=O)N4CCCCC4)CC[C@@H]32)c1	-1.9	7.4	0.2	-6.5	-5.1
SMILES	DENV2 CPE	SIRT5 inh	PGC1a acetyl inh	S100A4 inh HTS	Statin myotox sup
CN(C)CC(=O)N1[C@H](CO)[C@H](c2ccc(C#CC3CCCC3)cc2)[C@@H]1C#N	6.2	-0.1	-28.6	-2.4	-13.8
CC(C)Cc1cc(C(=O)N2CCC(N3CCC(C(=O)NC4CC4)CC3)CC2)n[nH]1	1.2	17.1*	2.2	-8.7	4.9
O=C(NC[C@H]1[C@H](c2ccccc2)[C@@H](CO)N1C(=O)C1CCC1)NC1CCCC1	18.6	.	6.7	.	27.7
COc1ccccc1C(=O)Nc1ccc2c(c1)C(=O)N(C)C[C@@H](OC)[C@@H](C)CN(C)[C@@H](C)CO2	5.4	-3.3	2.5	-4.5	14.2
CCOc1ccc(N2C(=O)CC(Cc3ccc(Br)cc3)C2=O)cc1 (centres undefined)	1.6	1.1	70.9*	-11.0	-1.4
COc1ccc(C2CC(c3ccc(C)o3)=NN2C(C)=O)cc1 (centres undefined)	34.2*	0.3	.	2.3	.
C/C=C/c1ccc([C@@H]2[C@@H](CN(CC)C(=O)CC)N(C(=O)C3CCC3)[C@H]2CO)cc1	24.8*	2.6	-19.5	0.3	13.3
CCN(CC)CCCNc1nc(C)cc(COC)c1C#N	44.5*	-6.2	-0.5	0.3	.
CCCC(=O)Nc1ccc2c(c1)C(=O)N(C)[C@H]1CC[C@H](CC(=O)Nc3ccccc3OC)O[C@@H]1CO2	1.4	.	-4.6	.	19.8
Cc1ccc(S(=O)(=O)N[C@@H]2C=C[C@@H](CC(=O)N3CCN(c4ccccc4)CC3)O[C@H]2CO)cc1	9.3	2.3	-3.2	-0.1	0.9
COc1ccc(NC(=O)Nc2ccc3c(c2)C(=O)N([C@H](C)CO)C[C@@H](C)[C@H](CN(C)Cc2ccc(C(=O)O)cc2)OCCCC[C@H](C)O3)cc1	5.4	1.7	-2.8	-1.4	.
CCCNC(=O)C[C@@H]1CC[C@H]2[C@@H](COc3ccc(NC(=O)c4ccc(C(F)(F)F)cc4)cc3C(=O)N2C)O1	.	0.0	1.2	1.5	13.5
COc1ccc(C(=O)C2CCCN(S(=O)(=O)N(C)C)C2)c(C)c1 (centres undefined)	-3.2	-1.5	0.8	-4.9	2.4
COc1ccc2c3c(n(C)c2c1)[C@H](CO)N(Cc1ccc2c(c1)OCO2)CC31CN(C(C)=O)C1	14.6	.	-5.2	.	.
Cc1cc(C)c(OCCCNCc2ccccc2)c(Br)c1	-2.1	0.8	-20.4	3.5	1.3
O=C1CCc2cc(S(=O)(=O)NCCc3ccc(Cl)cc3)cc3c2N1CC3	96.9*	2.8	.	-2.8	-1.3
COc1ccccc1/C=C/C1=NC(=C\C=C/c2ccccc2)/C(=O)O1	.	20.8*	.	2.7	.
O=C(COC(=O)c1nc(Cl)ccc1Cl)Nc1ccc(Cl)cc1	2.8	-0.5	2.8	-2.8	0.0
Cc1noc(C)c1NC(=O)N1C[C@@H](O)COC[C@@H]2O[C@@H](CC(=O)NCC3CCCCC3)CC[C@H]21	1.7	2.6	3.3	-2.5	2.2
C[C@@]12C(=O)N(c3ccc(F)cc3)C(=O)N1[C@@H]1c3ccccc3OC[C@@H]1[C@H]2c1ccccc1	21.4*	.	.	-5.5	-14.0
